Compound activity deposited in PubChem BioAssay by several laboratories.
Jurkat tox 60K = reduces viability or proliferation of Jurkat cells; Jurkat E6.1 viability, ATP luminescence, 48 h; inhibition, % at 4 µM; 1.2% of 56,000 active;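 active = inhibition above the mean inhibition of all tested compounds plus 3 SD, cut at about 28% in these data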
mHtt clearance = compounds clearing mutant huntingtin protein; HeLa Exon1htt(103Q)mCFP, aggregate imaging; zero = plate's median compound well; 0.42% of 47,000 active; AID 853; inhibition, % at 1.5 µM;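 active = inhibition of aggregate fluorescence above about 70%, also judged a hit by eye on the cell image, limit read from the data, passing the limit was not always enough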;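 also: cells exposed to compound for three days before fixation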
HEK293 NFkB inh = inhibitors of the PMA/ionomycin-induced NF-kB reporter in HEK293 cells | inhibition, % at 3 µM | 0.21% of 62,000 active | HEK-293 NF-kB luciferase reporter, luminescence;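 active = inhibition above the mean of all tested compounds plus 3 SD, cut at about 40% in these data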;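 also: 0% = stimulated DMSO wells and 100% = 10 µM reference inhibitor 5653914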
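Signal: luciferase luminescence; Material: HEK-293 cells with stable firefly luciferase reporter driven by four HIV NF-kB elements; Probe or stimulus: PMA with ionomycin; Replication: tested once; Times: 1 h compound pretreatment, then 16 h stimulation at 37 °C, 5% CO2; Benchmarks: DMSO and 10 µM reference inhibitor; Evaluation: per-plate % inhibition versus controls.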
HER2 expr 66K = Her2 kinase expression inhibition | P04626 | SKBR-3 HER2 protein level, AlphaScreen, 18-24 h; hits give low values | HER2 level % of control, % at 10 µM | 0.69% of 65,000 active | AID 645;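 active = HER2 level under 5% of the carrier-only control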;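 also: 100% = DMSO carrier and 0% = 500 nM PU-H71 HSP90 inhibitor; lower value means stronger loss of Her2 protein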
Target sequence (P04626 whole entry, looked up): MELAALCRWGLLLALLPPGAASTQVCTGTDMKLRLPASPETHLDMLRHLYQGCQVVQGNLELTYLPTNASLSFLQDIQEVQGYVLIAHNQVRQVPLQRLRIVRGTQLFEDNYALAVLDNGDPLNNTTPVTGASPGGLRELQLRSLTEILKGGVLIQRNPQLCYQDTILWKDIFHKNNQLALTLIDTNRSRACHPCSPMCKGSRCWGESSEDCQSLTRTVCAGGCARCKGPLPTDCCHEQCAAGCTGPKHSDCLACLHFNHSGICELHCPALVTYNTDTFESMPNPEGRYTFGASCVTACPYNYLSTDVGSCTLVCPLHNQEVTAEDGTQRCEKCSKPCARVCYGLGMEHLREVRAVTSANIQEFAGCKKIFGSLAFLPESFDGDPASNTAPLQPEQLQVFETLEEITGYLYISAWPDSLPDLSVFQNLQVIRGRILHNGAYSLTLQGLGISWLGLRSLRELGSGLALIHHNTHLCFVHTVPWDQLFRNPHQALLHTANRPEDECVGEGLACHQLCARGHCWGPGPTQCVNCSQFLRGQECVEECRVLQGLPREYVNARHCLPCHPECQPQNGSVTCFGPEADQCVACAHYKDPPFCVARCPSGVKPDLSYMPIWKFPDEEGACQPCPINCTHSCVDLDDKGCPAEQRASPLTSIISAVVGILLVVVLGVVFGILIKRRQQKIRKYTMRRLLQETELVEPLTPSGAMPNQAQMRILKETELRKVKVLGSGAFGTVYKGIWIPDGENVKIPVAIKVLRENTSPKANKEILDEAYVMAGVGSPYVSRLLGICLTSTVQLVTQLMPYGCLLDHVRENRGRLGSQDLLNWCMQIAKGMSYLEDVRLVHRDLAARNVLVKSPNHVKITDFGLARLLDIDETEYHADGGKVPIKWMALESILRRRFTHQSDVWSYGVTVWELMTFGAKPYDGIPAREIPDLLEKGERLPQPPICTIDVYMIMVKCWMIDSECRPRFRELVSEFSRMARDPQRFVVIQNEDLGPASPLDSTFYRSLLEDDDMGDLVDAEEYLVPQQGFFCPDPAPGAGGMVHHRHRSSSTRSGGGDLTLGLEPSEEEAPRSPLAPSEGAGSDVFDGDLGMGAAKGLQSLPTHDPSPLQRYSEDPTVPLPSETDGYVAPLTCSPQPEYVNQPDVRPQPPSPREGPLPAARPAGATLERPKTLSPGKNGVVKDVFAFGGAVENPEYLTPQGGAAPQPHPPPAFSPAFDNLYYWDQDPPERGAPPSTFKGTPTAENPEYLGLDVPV
SK-BR-3 tox 24h = SK-BR-3 proliferation inhibitors; SK-BR-3 viability, CellTiter-Glo ATP luminescence, 24 h; hits give low values; viability, % at 10 µM; 0.47% of 41,000 active;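 active = viability at or below the median of all test compounds minus 3 SD, in both replicates if run twice, cut at about 45% in these data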;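 also: 100% = median untreated cell wells and 0% = median positive control drug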
Numbers without * were called inactive; . = no result shown. This is a sample that favours compounds with a hit; in the whole collection about 1.9% have one here.

SMILES	Jurkat tox 60K	mHtt clearance	HEK293 NFkB inh	HER2 expr 66K	SK-BR-3 tox 24h
Cc1c(N=Cc2c(O)n(CCc3ccc(F)cc3)c(=O)[nH]c2=O)c(=O)n(-c2ccccc2)n1C	.	-21.4	.	83.9	75.7
O=C(c1cc2ccccn2n1)N1CCC2(CC1)OCCO2	.	.	3.0	140.7	.
C[C@H]1CCC[C@H](O)CCCCCc2cc(O)cc(O)c2C(=O)O1	2.6	26.1	9.5	-10.4*	.
CN1C(=O)C(=Cc2ccccc2Oc2ccc(Cl)cc2)C(=O)N(C)C1=O	.	82.2*	.	.	.
C=CCn1c(O)c(C(CC)=NCc2cc(OC)cc(OC)c2)c(=O)[nH]c1=O	7.0	-32.4	19.4	90.7	34.3*
COc1ccccc1/C=C1/C(=N/O)C2CCN1CC2	-6.1	.	15.3	95.7	97.0
CN(C)C1=NP(N(C)C)(N(C)C)=NC(c2ccccc2)=N1	-4.5	-20.9	1.3	118.9	.
Cc1[nH]c2c(C(F)(F)F)cccc2c1CCN	52.6*	.	23.9	56.6	.
Clc1ccc(COC(Cn2ccnc2)c2ccc(Cl)cc2Cl)cc1 (centres undefined)	.	.	.	-15.3*	102.9
Cc1nnc(SCc2nc3ccccc3c(=O)n2-c2ccccc2Cl)n1N	2.6	71.6*	0.5	93.5	111.7
C=CCN(CC=C)Cc1c[nH]c2ccccc12	-2.6	.	23.4	23.4	26.6*
C=CCn1c(O)c(C(CC)=Nc2ccccc2NC(C)=O)c(=O)[nH]c1=O	-15.6	5.9	9.5	110.7	117.2
Cc1c(C(=O)N2CCC3(CC2)OCCO3)sc2ncnc(N3CCN(c4ccccn4)CC3)c12	-0.7	.	22.3	84.4	38.5*
C=Cn1ccnc1P(=S)(c1ccn(C)c1)c1nccn1C=C	.	.	2.2	159.4	88.7
CCn1nc(-c2ccccc2)nc2c(=O)n(C)c(=O)nc1-2	27.4	.	90.1*	-14.1*	38.0*
COc1cc(C)c(CN2CCN(c3ccccc3)CC2)cc1C	13.9	-23.7	11.6	116.9	.
COc1ccc(C2NCc3ccc4c(c3-n3cccc32)OCO4)cc1O (centres undefined)	77.9*	-162.7	25.9	84.3	.
CC(=O)CC(C)(C)n1c[n+](C)nn1	.	-23.9	.	92.9	94.2
O=C(c1ccc2c(c1)ncn2C1CCCCC1)N1CCC2(CC1)OCCO2	54.2*	-1.3	18.2	72.0	82.0
Nc1c(C(=O)OCC2CCCO2)c2nc3ccccc3nc2n1Cc1cccs1 (centres undefined)	0.1	-49.7	5.2	45.0	.
CCCCN1C(=O)NC(=O)C2(Cc3c(nc4c(C)cccn4c3=O)N3CCc4ccccc4C32)C1=O (centres undefined)	3.2	-15.8	30.8	1.2*	121.0
COc1ccc(CCC(=O)N2CCC3(CC2)OCCO3)cc1	8.2	-57.1	9.9	121.2	89.3
C=CCn1c(O)c(C(CC)=NCCCO)c(=O)[nH]c1=O	-7.3	24.4	14.2	140.3	44.1*
Clc1ccc(CSC(Cn2ccnc2)c2ccc(Cl)cc2Cl)cc1 (centres undefined)	.	.	.	82.2	101.4
C[C@H]1CCC[C@@H](O)CCC/C=C/c2cc(O)cc(O)c2C(=O)O1	.	-10.2	36.5	-14.0*	92.0
O=C(c1sc2ccccc2c1Cl)N1CCC2(CC1)OCCO2	4.3	-91.9	5.0	116.1	91.5
Nc1c(C(=O)NC2CCCC2)c2nc3ccccc3nc2n1CC1CCCO1 (centres undefined)	4.3	.	7.0	-28.5*	114.6
CCn1ncc(/C=C2/CC3C4CC=C5CC(O)CCC5(C)C4CCC3(C)C2=O)c1C (centres undefined)	.	3.5	.	.	.
O=c1[nH]c(=O)n(Cc2ccc(F)cc2)c(O)c1C=NCC1CCCO1 (centres undefined)	-7.7	3.2	9.2	123.0	95.5
c1ccc2[nH]c(CCNC3CCCCC3)nc2c1	-6.4	59.8	17.6	94.4	91.7
